Results: ChEMBL document CHEMBL1125516, “TSAO analogues. Stereospecific synthesis and anti-HIV-1 activity of 1-[2',5'-bis-O-(tert-butyldimethylsilyl)-beta-D-ribofuranosyl]-3'-spiro -5''- (4''-amino-1'',2''-oxathiole 2'',2''-dioxide) pyrimidine and pyrimidine-modified nucleosides” (J Med Chem, 1992)

Legend:
MT4 [1] = experiment: Cytotoxic concentration required to reduce MT-4 cell viability by 50%; format: functional; details: Homo sapiens
Outline: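 MT-4 cells (HTLV-1-transformed human T-lymphocytes) at 5 × 10^5 cells/mL were mock-infected and mixed 1:1 with serial dilutions of compound. After 5 days, viable cells were counted by trypan blue exclusion in a blood-cell-counting chamber. CC50 is the concentration reducing viable cell number by 50%. Values are means of at least three to five independent experiments.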

[2] = Selectivity index was defined as the ratio of CC50 to EC50; format: functional
Outline: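 The ratio is CC50/EC50. Both come from MT-4 cells at 5 × 10^5 cells/mL, mixed 1:1 with compound dilutions for 5 days, with viable cells counted by trypan blue. EC50 used cells infected with HIV-1 (IIIB) at 100 CCID50 per mL. CC50 used mock-infected cells. […] Values are means of three to five experiments.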

MT4 [3] = experiment: Concentration required to inhibit HIV-1 induced cytopathicity in MT-4 cells by 50%; format: functional, cell-based; details: Homo sapiens
Outline: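 HIV-1 IIIB-infected human MT-4 cells (HTLV-1-transformed), 5 x 10^5 cells/mL, infected at 100 CCID50 per mL of cell suspension, then mixed with compound dilutions. After 5 days, viable cells were counted by trypan blue staining in a blood-cell-counting chamber. EC50 is the concentration […]. Values are means of at least three to five independent experiments.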

Structure (SMILES)	CC50 (MT4 [1]) [µM]	Selectivity index [2]	EC50 (MT4 [3]) [µM]
Cc1cn([C@@H]2O[C@H](CO[Si](C)(C)C(C)(C)C)[C@@]3(OS(=O)(=O)C=C3N)[C@H]2O[Si](C)(C)C(C)(C)C)c(=O)nc1N	31	246	0.127
Cc1ccnc2c1NC(=O)c1cccnc1N2C1CC1 [NEVIRAPINE]	> 80	> 625	0.128
CCn1c(=O)c(C)cn([C@@H]2O[C@H](CO[Si](C)(C)C(C)(C)C)[C@@]3(OS(=O)(=O)C=C3N)[C@H]2O[Si](C)(C)C(C)(C)C)c1=O	123	1000	0.123
CC(=O)O[C@H]1[C@H](n2cc(C)c(=O)[nH]c2=O)O[C@H](COC(=O)c2ccccc2)[C@@]12OS(=O)(=O)C=C2N	> 200	–	> 200
C=CCn1c(=O)c(C)cn([C@@H]2O[C@H](CO[Si](C)(C)C(C)(C)C)[C@@]3(OS(=O)(=O)C=C3N)[C@H]2O[Si](C)(C)C(C)(C)C)c1=O	–	> 1420	0.233
Cc1cn([C@@H]2O[C@H](COC(=O)c3ccccc3)[C@@]3(OS(=O)(=O)C=C3N)[C@H]2O[Si](C)(C)C(C)(C)C)c(=O)[nH]c1=O	36	< 2.5	> 15
Cc1cn([C@@H]2O[C@H](CO)[C@@]3(OS(=O)(=O)C=C3N)[C@H]2O[Si](C)(C)C(C)(C)C)c(=O)[nH]c1=O	229	< 2.5	> 80
CC(C)=CCn1c(=O)c(C)cn([C@@H]2O[C@H](CO[Si](C)(C)C(C)(C)C)[C@@]3(OS(=O)(=O)C=C3N)[C@H]2O[Si](C)(C)C(C)(C)C)c1=O	69	183	0.377
Cc1cn([C@@H]2O[C@H](CO[Si](C)(C)C(C)(C)C)C3(OS(=O)(=O)C=C3N)[C@H]2O[Si](C)(C)C(C)(C)C)c(=O)[nH]c1=O (some centres undefined)	14	–	0.06
CC(C)(C)[Si](C)(C)OC[C@H]1O[C@@H](n2ccc(=O)[nH]c2=O)[C@H](O[Si](C)(C)C(C)(C)C)C12OS(=O)(=O)C=C2N (some centres undefined)	15	73	0.206
CC(C)=CCN1Cc2cccc3[nH]c(=S)n(c23)C[C@@H]1C	> 80	> 1050	0.076
Cc1cn([C@@H]2O[C@H](CO[Si](C)(C)C(C)(C)C)[C@@]3(OS(=O)(=O)C=C3N)[C@H]2O[Si](C)(C)C(C)(C)C)c(=O)n(C)c1=O	240	4090	0.059
CC(C)(C)[Si](C)(C)OC[C@H]1O[C@@H](n2ccc(N)nc2=O)[C@H](O[Si](C)(C)C(C)(C)C)[C@]12OS(=O)(=O)C=C2N	> 360	> 360	1
C=CCn1c(=O)ccn([C@@H]2O[C@H](CO[Si](C)(C)C(C)(C)C)[C@@]3(OS(=O)(=O)C=C3N)[C@H]2O[Si](C)(C)C(C)(C)C)c1=O	8.9	15	0.615
